The source made the active and inactive calls. The rule behind the calls is not given here.
How the values were obtained:
[1] = Hepatotoxicity in human HepG2 cells assessed as cell viability at 1000 uM by MTT assay relative to control; format: toxicity, cell-based; settings: read-out: Activity
[2] = Hepatotoxicity in human HepG2 cells assessed as cell viability at 3 uM by MTT assay relative to control; format: toxicity, cell-based; settings: read-out: Activity
[3] = Hepatotoxicity in human HepG2 cells assessed as cell viability at 100 uM by MTT assay relative to control; format: toxicity, cell-based; settings: read-out: Activity
[4] = Hepatotoxicity in human HepG2 cells assessed as cell viability at 30 uM by MTT assay relative to control; format: toxicity, cell-based; settings: read-out: Activity
[5] = test system: Mus musculus; assay: Cognitive enhancing effect in C57BL/6J mouse assessed as reversal of scopolamine-induced long-term memory deficit by measuring increase in latency time during probe session at 1 mg/kg, iv administered 90 mins prior to scopolamine-challenge measured after 24 hrs by passive avoidance test; format: functional, organism-based; parameters: dose 1 mg/kg
[6] = Hepatotoxicity in human HepG2 cells assessed as cell viability at 300 uM by MTT assay relative to control; format: toxicity, cell-based; settings: read-out: Activity
[7] = test system: Mus musculus; assay: Cognitive enhancing effect in C57BL/6J mouse assessed as reversal of scopolamine-induced long-term memory deficit by measuring latency time during training session at 1 mg/kg, iv administered 90 mins prior to scopolamine-challenge measured after 24 hrs by passive avoidance test; format: functional, organism-based; parameters: dose 1 mg/kg
[8] = Hepatotoxicity in human HepG2 cells assessed as cell viability at 1 uM by MTT assay relative to control; format: toxicity, cell-based; settings: read-out: Activity
[9] = Drug absorption in human intestine
[10] = Hepatotoxicity in human HepG2 cells assessed as cell viability at 10 uM by MTT assay relative to control; format: toxicity, cell-based; settings: read-out: Activity
[11] = Protein binding in plasma (unknown origin)
[12] = Effective permeability across human intestinal membrane by Ussing chamber technique
[13] = Apparent permeability in MDCK cells; settings: dog
[14] = Permeability in human Caco2 cells; settings: Caco-2
[15] = target: T1, Amine oxidase [flavin-containing] B (Rattus norvegicus, UniProt P19643); assay: Inhibition of MAO-B in rat liver homogenate using [14C]-phenylethylamine as substrate preincubated for 30 mins followed by substrate addition measured after 4 mins by liquid scintillation counting analysis; format: tissue-based
T1 sequence (P19643 whole entry): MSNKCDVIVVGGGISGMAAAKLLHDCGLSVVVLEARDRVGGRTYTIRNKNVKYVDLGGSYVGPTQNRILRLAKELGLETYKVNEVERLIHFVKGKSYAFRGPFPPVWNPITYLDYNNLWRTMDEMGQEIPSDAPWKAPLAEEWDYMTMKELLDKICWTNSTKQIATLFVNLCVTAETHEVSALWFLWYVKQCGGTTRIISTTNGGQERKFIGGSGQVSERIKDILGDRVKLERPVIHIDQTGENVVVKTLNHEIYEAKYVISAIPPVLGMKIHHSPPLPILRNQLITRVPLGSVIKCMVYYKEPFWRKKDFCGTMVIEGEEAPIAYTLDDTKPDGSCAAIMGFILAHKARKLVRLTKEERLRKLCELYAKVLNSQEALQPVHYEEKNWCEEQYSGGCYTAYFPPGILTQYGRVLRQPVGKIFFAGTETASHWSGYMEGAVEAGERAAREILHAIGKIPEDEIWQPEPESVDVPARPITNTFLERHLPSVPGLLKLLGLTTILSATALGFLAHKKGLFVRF
In short: (§1)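 MAO source was rat liver homogenate. Enzyme pre-incubated 30 min with a range of inhibitor concentrations in 50 mM phosphate buffer, pH 7.4. Substrates: MAO A, 100 μM [14C]-5-HT (0.5 mCi/mmol), reaction 20 min; MAO B, 20 μM [14C]-PEA (2.5 mCi/mmol), reaction 4 min. Final volume 225 μl.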

[16] = target: T2, Amine oxidase [flavin-containing] A (Rattus norvegicus, UniProt P21396); assay: Inhibition of MAO-A in rat liver homogenate using [14C]-5HT as substrate preincubated for 30 mins followed by substrate addition measured after 20 mins by liquid scintillation counting analysis; format: tissue-based; in short: as §1
T2 sequence (P21396 whole entry): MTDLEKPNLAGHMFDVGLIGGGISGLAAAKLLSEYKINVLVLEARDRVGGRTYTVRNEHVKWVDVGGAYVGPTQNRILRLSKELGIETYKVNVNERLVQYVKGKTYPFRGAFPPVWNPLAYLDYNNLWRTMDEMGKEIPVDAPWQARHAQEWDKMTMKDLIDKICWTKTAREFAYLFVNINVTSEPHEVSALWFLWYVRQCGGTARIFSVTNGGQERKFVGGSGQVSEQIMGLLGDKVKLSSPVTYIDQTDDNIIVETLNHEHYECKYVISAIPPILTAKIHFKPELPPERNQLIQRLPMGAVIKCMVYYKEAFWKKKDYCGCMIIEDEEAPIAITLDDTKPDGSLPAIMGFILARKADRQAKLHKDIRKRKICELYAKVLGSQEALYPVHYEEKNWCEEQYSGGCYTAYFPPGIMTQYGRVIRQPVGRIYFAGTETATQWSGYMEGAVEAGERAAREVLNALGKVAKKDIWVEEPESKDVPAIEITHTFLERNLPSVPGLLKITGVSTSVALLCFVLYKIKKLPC

[17] = target: Acetylcholinesterase (Electrophorus electricus, UniProt O42275); assay: Inhibition of electric eel AChE using acetylthiocholine iodide as substrate preincubated for 20 mins followed by substrate addition measured after 5 mins by Ellman's method
Chain of Acetylcholinesterase (O42275 whole entry): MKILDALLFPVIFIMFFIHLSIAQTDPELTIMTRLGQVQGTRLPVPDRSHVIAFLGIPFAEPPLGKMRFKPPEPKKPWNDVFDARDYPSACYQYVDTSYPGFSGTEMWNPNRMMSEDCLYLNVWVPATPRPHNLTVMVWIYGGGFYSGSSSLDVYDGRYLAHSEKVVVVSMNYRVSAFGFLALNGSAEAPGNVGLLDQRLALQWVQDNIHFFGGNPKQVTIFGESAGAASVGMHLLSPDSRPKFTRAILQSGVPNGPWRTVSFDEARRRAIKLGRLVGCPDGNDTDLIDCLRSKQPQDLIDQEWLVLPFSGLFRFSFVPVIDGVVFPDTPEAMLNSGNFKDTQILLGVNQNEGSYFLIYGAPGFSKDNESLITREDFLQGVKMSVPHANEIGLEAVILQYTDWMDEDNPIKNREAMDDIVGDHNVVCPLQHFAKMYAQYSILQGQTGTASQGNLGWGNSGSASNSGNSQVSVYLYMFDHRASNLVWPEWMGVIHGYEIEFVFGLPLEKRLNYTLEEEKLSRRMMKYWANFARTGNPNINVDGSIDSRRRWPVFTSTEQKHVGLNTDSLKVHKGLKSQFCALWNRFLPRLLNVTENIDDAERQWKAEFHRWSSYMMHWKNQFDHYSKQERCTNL

[18] = target: Cholinesterase (Equus caballus, UniProt P81908); assay: Inhibition of equine serum BuChE using butyrylthiocholine iodide as substrate preincubated for 20 mins followed by substrate addition measured after 25 mins by Ellman's method
Chain of Cholinesterase (P81908 whole entry): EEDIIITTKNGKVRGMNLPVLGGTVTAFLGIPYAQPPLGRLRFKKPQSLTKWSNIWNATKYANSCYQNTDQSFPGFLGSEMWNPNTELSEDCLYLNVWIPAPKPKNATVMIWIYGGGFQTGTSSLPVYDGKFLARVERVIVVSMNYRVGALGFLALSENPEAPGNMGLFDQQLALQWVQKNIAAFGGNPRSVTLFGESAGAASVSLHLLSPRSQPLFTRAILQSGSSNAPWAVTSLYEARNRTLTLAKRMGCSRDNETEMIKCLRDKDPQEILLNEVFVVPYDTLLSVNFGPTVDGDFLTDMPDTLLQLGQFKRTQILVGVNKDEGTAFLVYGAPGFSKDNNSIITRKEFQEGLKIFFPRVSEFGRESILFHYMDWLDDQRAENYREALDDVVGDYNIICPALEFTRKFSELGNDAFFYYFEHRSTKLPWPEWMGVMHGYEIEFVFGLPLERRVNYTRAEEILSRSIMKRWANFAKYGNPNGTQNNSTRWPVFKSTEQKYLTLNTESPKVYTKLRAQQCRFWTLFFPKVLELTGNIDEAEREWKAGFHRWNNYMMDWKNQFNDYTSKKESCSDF
In short: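 Ellman-type colorimetric assay in 0.1 M phosphate buffer pH 8.0 with 0.05 U/mL BuChE and 0.35 mM DTNB. Serial inhibitor dilutions pre-incubated with the mix for 20 min, then butyrylthiocholine iodide added (final 0.5 mM). […] At least three experiments in triplicate, mean ± SEM.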

[19] = target: T1, Amine oxidase [flavin-containing] B; assay: Irreversible inhibition of MAO-B in rat liver homogenate assessed as recovery of enzyme activity at 20 uM preincubated for 30 mins followed by centrifugation and washing with PBS buffer; format: tissue-based
In short: (§2)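 Enzyme pre-incubated 30 min at 37 °C with inhibitor: 10 μM (MAO A) or 20 μM (MAO B). […] Three cycles of washing in 50 mM phosphate buffer pH 7.4 and centrifugation at 25,000 g, 10 min, 4 °C. Protein measured by Bradford; activity then assayed by the radiometric method. Six independent experiments in triplicate; Kruskal-Wallis analysis.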

[20] = target: T1, Amine oxidase [flavin-containing] B; assay: Inhibition of MAO-B in rat liver homogenate preincubated for 30 mins; format: tissue-based
In short: (§3)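 Rat liver homogenate as the MAO source. The enzyme is pre-incubated 30 min with several inhibitor concentrations in 50 mM phosphate buffer, pH 7.4. […] Mean ± SEM of at least three experiments in quadruplicate.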

[21] = target: T2, Amine oxidase [flavin-containing] A; assay: Inhibition of MAO-A in rat liver homogenate; format: tissue-based; in short: as §3
[22] = target: T1, Amine oxidase [flavin-containing] B; assay: Inhibition of MAO-B in rat liver homogenate; format: tissue-based; in short: as §3
[23] = target: T2, Amine oxidase [flavin-containing] A; assay: Irreversible inhibition of MAO-A in rat liver homogenate assessed as recovery of enzyme activity at 10 uM preincubated for 30 mins followed by centrifugation and washing with PBS buffer; format: tissue-based; in short: as §2
[24] = test system: Mus musculus; assay: Cognitive enhancing effect in C57BL/6J mouse assessed as reversal of scopolamine-induced long-term memory deficit by measuring increase in latency time during probe session at 35 mg/kg, iv administered 90 mins prior to scopolamine-challenge measured after 24 hrs by passive avoidance test; format: functional, organism-based; parameters: dose 35 mg/kg
[25] = target: T2, Amine oxidase [flavin-containing] A; assay: Inhibition of MAO-A in rat liver homogenate preincubated for 30 mins; format: tissue-based; in short: as §3
[26] = Metal chelating activity assessed as compound concentration required for ferric ion complex formation by UV-Vis spectrometric analysis; format: physicochemical
In short: (§4)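 UV-Vis spectra (220-300 nm) recorded in distilled water at room temperature in 1 cm quartz cells. Ligand at 10 μM with increasing CuSO4, Fe2(SO4)3 or ZnSO4. Incubation times: Cu(II) 5 min, Zn(II) 1 h, Fe(III) overnight. Stoichiometry found by Job's method, plotting absorbance at 257 nm against ligand mole fraction.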

[27] = Metal chelating activity assessed as compound concentration required for copper complex formation after 5 mins by UV-Vis spectrometric analysis; format: physicochemical; in short: as §4
[28] = Metal chelating activity assessed as compound concentration required for zinc complex formation after 1 hr by UV-Vis spectrometric analysis; format: physicochemical; in short: as §4
[29] = test system: Mus musculus; assay: Cognitive enhancing effect in C57BL/6J mouse assessed as reversal of scopolamine-induced long-term memory deficit by measuring latency time during training session at 35 mg/kg, iv administered 90 mins prior to scopolamine-challenge measured after 24 hrs by passive avoidance test; format: functional, organism-based; parameters: dose 35 mg/kg
[30] = target: Acetylcholinesterase (Electrophorus electricus) (UniProt O42275); assay: Mixed-type inhibition of electric eel AChE using acetylthiocholine iodide as substrate at 0.5 to 5 uM by Lineweaver-Burk plot analysis
Chain of Acetylcholinesterase (Electrophorus electricus) (O42275 24-633 limits assumed): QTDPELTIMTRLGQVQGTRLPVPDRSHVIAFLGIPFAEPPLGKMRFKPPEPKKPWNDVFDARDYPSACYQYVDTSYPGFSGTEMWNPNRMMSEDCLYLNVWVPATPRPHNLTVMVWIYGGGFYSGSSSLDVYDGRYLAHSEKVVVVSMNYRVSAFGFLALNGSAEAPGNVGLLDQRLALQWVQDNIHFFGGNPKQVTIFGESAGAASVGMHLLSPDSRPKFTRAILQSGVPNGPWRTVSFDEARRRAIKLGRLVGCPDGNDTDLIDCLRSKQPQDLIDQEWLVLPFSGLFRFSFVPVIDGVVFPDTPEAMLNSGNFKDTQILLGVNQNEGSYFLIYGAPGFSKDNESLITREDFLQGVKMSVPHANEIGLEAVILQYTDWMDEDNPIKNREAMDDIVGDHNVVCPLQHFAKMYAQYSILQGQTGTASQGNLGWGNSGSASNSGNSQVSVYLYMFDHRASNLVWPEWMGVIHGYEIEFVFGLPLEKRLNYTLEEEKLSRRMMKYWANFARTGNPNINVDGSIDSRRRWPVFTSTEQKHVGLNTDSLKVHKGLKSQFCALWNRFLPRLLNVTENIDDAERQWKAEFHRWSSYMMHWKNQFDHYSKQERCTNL

Row | Compound | Fa [9] [%] | fraction unbound [11] | Papp [12] [nm/s] | Papp [13] [nm/s] | Papp [14] [nm/s] | IC50 [17] [µM] | further results
1 | COc1cc2c(cc1OC)C(=O)C(CC1CCN(Cc3ccccc3)CC1)C2 (configuration not stated) [DONEPEZIL] | 98 | 0.154 |  |  |  |  | viability at 1000 µM [1]: 40.9%; viability at 3 µM [2]: 97%; viability at 100 µM [3]: 80%; viability at 30 µM [4]: 83.5%; Activity [5]: Active; viability at 300 µM [6]: 53.4%; Activity [7]: inactive; viability at 1 µM [8]: 98.6%; viability at 10 µM [10]: 92.4%
2 | C#CCN(CCCC1CCN(Cc2ccccc2)CC1)Cc1ccc(O)c2ncccc12 | 96.9 | 0.226 | 6240 | 302 | 54.1 |  | 
3 | C#CCN(Cc1ccc(O)c2ncccc12)C(C#N)C1CCN(Cc2ccccc2)CC1 (racemic) | 96.8 | 0.197 | 3360 | 348 | 49.3 |  | 
4 | C#CCN(C)Cc1ccc(O)c2ncccc12 | 95.9 | 0.31 | 2500 | 429 | 42.9 | ≥ 100 | IC50 [15]: 1.5 µM; IC50 [16]: 0.057 µM
5 | C#CCN(Cc1ccc(O)c2ncccc12)C(C#N)CC1CCN(Cc2ccccc2)CC1 (racemic) | 96.9 | 0.216 | 3750 | 322 | 52 |  | 
6 | C#CCN(C)CCCOc1ccc(Cl)cc1Cl [CLORGILINE] |  |  |  |  |  | ≥ 500 | IC50 [18]: ≥ 500 µM
7 | C#CCN(Cc1ccc(O)c2ncccc12)C(C#N)CCC1CCN(Cc2ccccc2)CC1 (racemic) | 97 | 0.2 | 4180 | 306 | 54.4 | 1.8 | viability at 1000 µM [1]: 51.5%; inhibition (INH) [19]: Active; IC50 [18]: 1.6 µM; viability at 3 µM [2]: 94.8%; viability at 100 µM [3]: 85.6%; IC50 [20]: 8.3 µM; viability at 30 µM [4]: 92.4%; inhibition (INH) [21]: Dose-dependent effect; inhibition (INH) [22]: Dose-dependent effect; inhibition (INH) [23]: Active; viability at 300 µM [6]: 71.4%; Activity [24]: Active; IC50 [25]: 3.8 µM; Activity [26]: 0.5 mole fraction; viability at 1 µM [8]: 98.4%; Activity [27]: 0.65 mole fraction; viability at 10 µM [10]: 94.4%; Activity [28]: 0.65 mole fraction; Activity [29]: inactive; inhibition [30]: Active
8 | C#CCN(Cc1ccc(O)c2ncccc12)CC1CCN(Cc2ccccc2)CC1 | 96.8 | 0.236 | 4990 | 326 | 52.3 |  | 
9 | C#CCN(CCC1CCN(Cc2ccccc2)CC1)Cc1ccc(O)c2ncccc12 | 96.9 | 0.229 | 5590 | 313 | 54.4 |  | 
10 | C#CCN(Cc1ccc(O)c2ncccc12)C1CCN(Cc2ccccc2)CC1 | 96.8 | 0.273 | 4470 | 351 | 45.7 | ≥ 100 | IC50 [15]: ≥ 100 µM; IC50 [18]: ≥ 100 µM; IC50 [16]: ≥ 100 µM
11 | C#CCN(C)[C@H](C)Cc1ccccc1 [SELEGILINE] |  |  |  |  |  | ≥ 500 | 
